Screening results from PubChem.
Compounds with a hit are over-represented: about 4.9% of the library has one in this group of screens.
APP 5'UTR act: APP 5'UTR luciferase reporter activation; 190,000 tested, 1% active; AID 1276; SH-SY5Y APP 5'UTR luciferase reporter, luminescence; zero percent = DMSO vehicle wells; activation, % at 2 µM;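 active = activation above a set limit, based on mean plus 3 SD of controls, cut at about 140% in these data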
STAT3 inh-1: inhibitors of IL-6 induced STAT3 signaling; 190,000 tested, 0.89% active; U3A cells, IL-6 STAT3-luciferase reporter, luminescence; host cell line lacks STAT1; inhibition, % at 5.5 µM; AID 862;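 active = inhibition above the mean inhibition across all screened compounds plus 3 SD, cut at about 44% in these data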;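 also: 0% = DMSO only wells and 100% = 100 µM nifuroxazide control wells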
STAT1 act: STAT1 signaling activation; NIH 3T3 STAT1-luciferase reporter, IFN-gamma, luminescence; 100% = IFN-gamma alone, no compound; activation (% of control), % at 5.5 µM; 200,000 tested, 2.6% active;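 active = activation above the screen-wide mean activation plus 3 SD, cut at about 130% in these data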;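 also: raw ratio to IFN-gamma control signal so 100% means no change and 0% no light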
STAT3 activator: STAT3 signaling activation; activation (% of control), % at 5.6 µM; U3A cells, IL-6 STAT3-luciferase reporter, luminescence; 100% = signal with IL-6 EC80 alone; 190,000 tested, 0.91% active; AID 871;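 active = activation above the screen-wide mean of compound activation plus 3 SD, cut at about 130% in these data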;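 also: 0% = background luminescence of wells with medium and substrate only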
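System – human U3A cells carrying STAT3-luciferase construct · Probe or stimulus – Interleukin-6, 33 ng/mL · Schedule – compound 1 h, then IL-6 6 h at 37 °C · Signal – luminescence from STAT3-driven luciferase reporter · Evaluation – percent of IL-6-only median luminescence · Benchmarks – IL-6-only high control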
STAT1 inh: reduces IFN-gamma driven STAT1 reporter signal; NIH 3T3 STAT1-luciferase reporter, luminescence; inhibition, % at 5.5 µM; 200,000 tested, 0.35% active;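 active = inhibition above a set limit, the mean inhibition across all tested compounds plus 3 SD, cut at about 34% in these data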;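 also: 0% = IFN-gamma with DMSO and 100% = IFN-gamma with 300 µM nifuroxazide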
NF-kB expr up: raises NF-kB expression in human neuronal cells | fold change at 12.5 µM | 190,000 tested, 1.6% active | AID 1239 | NF-kB reporter expression; active compounds read high; in the data active = fold change above about 3.3
STAT3 inh-2: confirmation of STAT3 signaling inhibitors. AID 1265. shares compounds with STAT3 inh-1. U3A cells, IL-6 STAT3 luciferase reporter, luminescence; cell line lacks STAT1. 1,200 tested, 45% active. inhibition, % at 5.7 µM;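 active = inhibition above the hit cutoff computed for the primary STAT3 screen, cut at about 44% in these data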;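 also: 0% = IL-6 plus DMSO and 100% = IL-6 plus nifuroxazide control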
NFkB inh 2: inhibits NF-kappaB, counter-screen to STAT3 inhibitors; shares compounds with STAT3 inh-1; inhibition, % at 5.7 µM; 1,200 tested, 36% active; HEK293T NF-kB luciferase reporter, TNF-alpha induced;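 active = inhibition above the mean of solvent-only control wells plus 3 SD, cutoff set per campaign, cut at about 13% in these data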;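 also: 0% = TNF-alpha with DMSO and 100% = TNF-alpha with MG high control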
STAT1 inh STAT3c: counter-screen for STAT3 inhibitors: STAT1 inhibition. shares compounds with STAT3 inh-1. NIH 3T3 STAT1-luciferase reporter, IFN-gamma induced, luminescence. inhibition, % at 5.7 µM. 1,200 tested, 27% active;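 active = inhibition above the mean plus 3 SD of solvent-only control wells, limit set per screening run, cut at about 16% in these data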;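 also: 0% = DMSO with IFN-gamma and 100% = nifuroxazide control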
* marks the source's active call; other numbers are inactive results; x = no result shown.

SMILES | APP 5'UTR act | STAT3 inh-1 | STAT1 act | STAT3 activator | STAT1 inh | NF-kB expr up | STAT3 inh-2 | NFkB inh 2 | STAT1 inh STAT3c
COc1ccc(Cn2c(=S)[nH]c3ccsc3c2=O)cc1 | -10.1 | 10.1 | 98.8 | 90.0 | 1.4 | 1.04 | x | x | x
Cc1ccc2nc(-c3ccccc3N)[nH]c2c1 | 198.2* | 67.3* | 77.9 | 46.9 | 21.4 | 1.07 | 11.9 | -36.9 | -148.6
COC(=O)c1ccc(-c2nc3ccccc3[nH]2)cc1 | 130.7 | 51.7* | 121.6 | 57.1 | -22.9 | 7.09* | 22.2 | -23.3 | -90.6
ONc1cccnc1-n1nc(C(F)(F)F)cc1C(F)(F)F | 20.6 | -0.5 | 95.3 | 102.0 | 4.9 | 1.29 | x | x | x
Cc1ccc(NC2=Nc3ccccc3CC2)cc1 | 179.3* | 44.4* | 95.5 | 66.7 | 4.9 | 3.73* | 31.9 | -10.2 | -62.3
O=C(CSc1nnc(Cn2nnc3ccccc32)o1)N(Cc1ccc(Cl)cc1)c1ccccc1 | x | 53.4* | 95.5 | 55.4 | 17.7 | 0.69 | 45.0* | 12.8* | 19.1*
CCc1cccc(CC)c1NC(=S)NCC(c1cccnc1)N(C)C (stereo not drawn) | -2.7 | 10.0 | 106.2 | 93.5 | -8.2 | 1.28 | x | x | x
COc1ccc(C(=O)O/N=C(/c2ccccc2)c2ccncc2)cc1 | 16.4 | -7.5 | 116.7 | 109.3 | -19.3 | 1.4 | x | x | x
O=[N+]([O-])c1ccc(CN2C=NS(=O)(=O)c3ccccc32)cc1 | -3.1 | 8.3 | 85.8 | 99.3 | 15.0 | 1.13 | x | x | x
C#CCNC(=O)C1=C[C@H](c2ccccc2)[C@@H](CCCO)[C@H](OCC)O1 | -5.7 | x | 89.5 | x | 12.7 | 0.93 | x | x | x
Nc1nc(F)cc(NCc2ccccc2)n1 | -17.3 | -3.0 | 103.1 | 104.6 | -5.0 | 1.11 | x | x | x
Cc1ccccc1-n1c(C)nnc1SCc1cc(=O)oc2ccc3ccccc3c12 | -10.8 | -3.0 | 88.9 | 101.6 | 12.5 | 0.7 | x | x | x
CC(C)(C)c1ccccc1OCCCCCn1ccnc1 | 8.9 | 7.9 | 91.4 | 101.2 | 9.5 | 0.82 | x | x | x
CCC1CO/C(=C(\C(Cl)=C(Cl)Cl)[N+](=O)[O-])N1 (stereo not drawn) | 1.5 | 3.4 | 93.7 | 99.0 | 6.3 | 1.09 | x | x | x
CC1=NNC(=O)C1CCC(=O)N/N=C/C(Br)=C/c1ccccc1 (stereo not drawn) | -81.7 | -12.1 | 110.0 | 106.1 | -11.0 | 1.09 | x | x | x
Cc1cc(NC(=O)c2cc(-c3ccco3)on2)nn1Cc1ccc(Cl)cc1 | -14.8 | 63.4* | 101.4 | 51.9 | -1.6 | 1.23 | 57.8* | 13.3* | -8.3
Nc1nc2c(Cl)ccc(Cl)c2s1 | -5.7 | 45.6* | 83.9 | 64.6 | 15.7 | 1.16 | 40.5 | -7.1 | -14.3
CC1CCCCN1C(=O)CCS(=O)(=O)c1cccc2nonc12 (stereo not drawn) | 20.6 | 13.3 | 97.9 | 91.8 | 1.1 | 1.51 | x | x | x
O=[N+]([O-])c1ccc2c(c1)C(N1CCOCC1)/C(=C/COc1ccc(Cl)cc1Cl)O2 (stereo not drawn) | -2.2 | 8.4 | 98.0 | 100.7 | 5.1 | 0.88 | x | x | x
O=C(N/N=C/c1ccccc1Cl)c1n[nH]c2c1CCCC2 | 131.3 | 67.8* | 125.9 | 43.0 | -29.1 | 0.96 | 73.0* | 56.4* | 22.9*
CCOc1ccc2nc(NC(=O)c3ccc(OCC4CCCO4)cc3)sc2c1 (stereo not drawn) | 78.2 | 9.4 | 121.4 | 88.9 | -23.5 | 1.07 | x | x | x
O=C(Nc1cccc(Cl)c1)Nc1ccnc(-c2cccnc2)n1 | -56.5 | 54.9* | 101.9 | 57.5 | -2.5 | 0.53 | 64.6* | -4.4 | 10.8
COCC(=O)n1nc(-c2ccc(C)cc2)nc1NCc1ccc(F)cc1 | 31.4 | -1.7 | 117.9 | 105.5 | -22.8 | 1.12 | x | x | x
CC(=O)N1CCc2cc(S(=O)(=O)NC3CCCc4ccccc43)ccc21 (stereo not drawn) | 0.6 | 47.6* | 82.7 | 62.1 | 19.0 | 0.7 | 46.0* | 0.8 | 8.9
Cn1cnc2cc(NCc3cccs3)ccc21 | 12.9 | 3.5 | 112.0 | 100.0 | -14.2 | 1.9 | x | x | x
SMILES | APP 5'UTR act | STAT3 inh-1 | STAT1 act | STAT3 activator | STAT1 inh | NF-kB expr up | STAT3 inh-2 | NFkB inh 2 | STAT1 inh STAT3c
Nc1nccc(/C=C/c2c(F)cccc2Cl)n1 | 26.6 | 27.1 | 122.5 | 80.7 | -24.6 | 1.64 | x | x | x
COc1ccc(O)c(C(=O)CC(=O)c2ccc(F)cc2)c1 | 149.3* | 77.3* | 110.2 | 35.1 | -11.1 | 2.29 | 26.7 | -10.3 | -112.1
O=C(Nc1ccc(NC(=O)c2ccco2)nc1)c1ccco1 | 164.2* | 53.5* | 98.7 | 57.4 | -0.7 | 4.03* | 5.0 | -21.8 | -62.2
CCCCC1CCC(c2nc(-c3ccccn3)no2)CC1 (stereo not drawn) | 91.9 | 71.6* | 102.4 | 44.7 | -2.6 | 2.38 | 21.8 | -39.0 | -85.0
CN1CCN(S(=O)(=O)c2cccc(C(=O)NCc3ccccc3Cl)c2)CC1 | 4.8 | 2.1 | 103.5 | 106.1 | -6.0 | 0.92 | x | x | x
COCCN=C1NN=C(c2cc(C)n(CC3CCCO3)c2C)CS1 (stereo not drawn) | 6.5 | 10.5 | 95.9 | 94.7 | 3.1 | 0.52 | x | x | x
Cc1ccc(S(=O)(=O)NCc2ccncc2)cc1 | -11.4 | 67.5* | 78.8 | 44.0 | 23.2 | 0.94 | 37.7 | 20.8* | 24.7*
N#Cc1c(-c2ccccc2)nc(SCC(=O)Nc2nnc(C(F)(F)F)s2)[nH]c1=O | -9.8 | 8.3 | 100.0 | 99.3 | -0.3 | 1.03 | x | x | x
c1ccc(CNc2ncnc3nc[nH]c23)nc1 | 7.1 | 12.7 | 99.6 | 96.4 | 0.4 | 1.46 | x | x | x
COc1ccc(/C=N/NC(=S)Nc2ccccc2[N+](=O)[O-])cc1O | 206.0* | 94.5* | 102.3 | 21.9 | -2.5 | 0.43 | 83.1* | -6.1 | -13.1
COc1ccc2c(=O)c(-c3nc(C)cs3)coc2c1 | 96.5 | 51.3* | 119.6 | 58.6 | -16.2 | 5.89* | 4.1 | -16.7 | -103.2
Cc1ccc2nc(-c3ccc(NC(=O)COC(=O)c4ccco4)cc3)sc2c1 | 148.1* | 50.5* | 140.8* | 56.2 | -44.8 | 4.29* | 28.3 | -20.3 | -64.0
Cc1ccc(/C(O)=C2/C(=O)C(=O)N(Cc3cccnc3)C2c2ccccn2)cc1 (stereo not drawn) | -0.8 | -0.9 | 100.2 | 102.9 | -0.2 | 1.17 | x | x | x
CCOC(=O)c1ccc(NC(=O)C2(c3ccccc3)CCOCC2)cc1 | 3.5 | 2.9 | 111.8 | 100.7 | -8.4 | 1.08 | x | x | x
COc1ccc(CN(C)Cc2nc(Cc3cccc(F)c3)no2)c2cccnc12 | -3.0 | 61.2* | 75.8 | 51.5 | 24.7 | 0.87 | 62.2* | 18.8* | 26.2*
COc1ccc(CCNc2c(C)c(C)nc3ncnn23)cc1 | -4.7 | 82.4* | 78.3 | 35.7 | 23.7 | 0.95 | 84.6* | 31.8* | 25.6*
O=C(Nc1ccc(N2CCN(C(=O)c3ccccc3)CC2)cc1)c1cc2ccccc2o1 | -20.1 | 63.4* | 100.2 | 49.7 | -0.2 | 0.74 | 58.7* | 13.9* | -5.3
